# Compounds with a hit are over-represented: about 1.2% of the library has one in this group of screens.
# MsrA act: bovine methionine sulfoxide reductase A activation | activation, % at 10.6 µM | 360,000 tested, 0.3% active | purified bovine MsrA, absorbance read-out | AID 602163; in the data active means activation above about 7.5%;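 further: 0% = vehicle and 100% = reference activator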
# proCasp7 act: activates human procaspase-7, counter-screen for procaspase-3 activators; 330,000 tested, 0.093% active; recombinant procaspase-7, Ac-DEVD-pNA absorbance 405 nm; D23A/D198A/D206A triple mutant, cannot self-cleave; scale: DMSO 0, 5 µM enzyme 100; activation, % at 8.5 µM; P55210;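 active means percent activation above the screen-wide mean plus 3 SD, cut at about 25% in these data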
# Target sequence (P55210 whole entry D23A/D198A/D206A): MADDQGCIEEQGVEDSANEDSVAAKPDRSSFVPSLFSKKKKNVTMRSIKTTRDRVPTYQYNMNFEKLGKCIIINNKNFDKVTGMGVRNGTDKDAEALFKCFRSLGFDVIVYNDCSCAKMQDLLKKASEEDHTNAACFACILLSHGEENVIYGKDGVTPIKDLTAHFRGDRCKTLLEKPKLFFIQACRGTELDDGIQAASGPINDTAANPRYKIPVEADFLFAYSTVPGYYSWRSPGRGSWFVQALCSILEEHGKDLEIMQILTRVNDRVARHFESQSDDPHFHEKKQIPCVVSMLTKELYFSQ
#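 Assay system: Uncleavable procaspase-7 mutant enzyme; Input: 2 µM procaspase-7 mutant as dispensed; Also added: DEVD-pNA substrate; Medium: Zinc-free HEPES pH 7.4 with 300 mM NaCl, 0.01% Triton X-100; Timing: 1 h compound preincubation, 2 h substrate cleavage, 25 °C; Measured by: Epi-absorbance of released pNA at 405 nm, two timepoints.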
# proCasp3 act: activators of human procaspase-3; AID 463141; activation, % at 8.5 µM; 330,000 tested, 0.11% active; P42574; recombinant procaspase-3 D3A, Ac-DEVD-pNA absorbance 405 nm;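 active means activation above the mean of all tested compounds plus 3 SD, cut at about 21% in these data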;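 further: 0% = DMSO alone and 100% = DMSO wells spiked with extra 5 µM PC-3 D3A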
# Target sequence (P42574 whole entry D9A/D28A/D175A): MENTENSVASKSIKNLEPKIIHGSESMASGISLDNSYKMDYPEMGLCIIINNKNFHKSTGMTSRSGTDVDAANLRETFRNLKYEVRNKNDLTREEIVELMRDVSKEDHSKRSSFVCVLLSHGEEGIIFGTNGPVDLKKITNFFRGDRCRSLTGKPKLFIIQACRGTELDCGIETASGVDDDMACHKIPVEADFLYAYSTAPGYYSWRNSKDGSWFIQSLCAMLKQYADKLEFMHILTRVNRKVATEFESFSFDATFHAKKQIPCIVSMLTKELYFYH
#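 System: Procaspase-3 D3A mutant. Medium: Zinc-free 300 mM NaCl, 50 mM HEPES, 0.01% Triton X-100. Schedule: 1 h preincubation plus 2 h reaction at 25 °C. Measured by: 405 nm absorbance of p-nitroaniline, reads at 0 and 120 min. Read-out: percent activation relative to control range.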
# MsrA inhibitor: bovine MsrA inhibition | 360,000 tested, 0.75% active | inhibition, % at 15.5 µM | purified bovine MsrA, absorbance read-out;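 further: 0% = vehicle wells with enzyme and 100% = reference inhibitor wells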
# Bfl-1 A1 inh: inhibitors of the anti-apoptotic protein A1, read as caspase activation. MEF A1-2A-BIM cells, Caspase-Glo 3/7 luminescence, 3 h; percent of clofoctol response, vehicle zero. caspase activation, % (concentration not given with the values). 330,000 tested, 0.066% active. AID 2462;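 active means over half of replicate activation scores above 10%, or exactly half above 10 with the replicate mean above 10; inconclusive means replicate mean below 10 yet half the replicates above 10; inactive means over half of replicates below 10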
# MsrA inh confirm: bovine MsrA inhibition, confirmed; shares compounds with MsrA inhibitor; purified bovine MsrA, absorbance read-out; inhibition, % at 15.5 µM; 2,300 tested, 41% active; AID 651822;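 further: coupled to thioredoxin reductase with NADPH and selenocystamine and DMSO as substrate; 0% = vehicle only and 100% = full effect of reference inhibitor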
# Numbers without * were called inactive; ? = inconclusive; . = no result shown. Unless noted, no stated cut-off is given here; in the data, active means inhibition above about 4.5%; inactive means the rest.
SMILES,MsrA act,proCasp7 act,proCasp3 act,MsrA inhibitor,Bfl-1 A1 inh,MsrA inh confirm
Nc1ccc(C(=O)C(=O)c2ccc(N)cc2)cc1,-6,8,-1,7.5*,0,6.8*
CCN(CC)C1=CC(=[N+]2CCCC2)CC(C)(C)C1,-7,4,-8,5.7*,-1,4
CN(C)c1ccc(/C=C(\NC(=O)c2ccccc2)C(=O)NCc2cccnc2)cc1,-4,1,-12,4,1,.
O=C(O)c1cc(-c2ccccc2)nc2nc(N3CCCCC3)sc12,.,-1,5,5.8*,0,2
CCC(NC(=O)c1ccccc1NC(=O)C(C)(C)C)C(=O)N1CC(C)OC(C)C1 (configuration not stated),-2,3,13,-1,-1,.
CC(C)(C)OC(=O)N1CCC2CCN(S(=O)(=O)c3ccccc3)CC21 (configuration not stated),.,.,.,0,.,.
O=C1c2ccc3c4c(ccc(c24)C(=O)N1NC(=O)C(F)(F)F)CC3,-2,-5,-2,2,0,.
CCN(CC)Cc1c(O)ccc2cc(-c3nc4ccccc4n3C)c(=O)oc12,-1,-6,-10,2,1,.
Cc1ncsc1C(=O)Nc1nc2c(s1)CC(C)CC2 (configuration not stated),-11,-3,2,6.3*,-6,1
CSc1ccc(/C=C(/NC(=O)c2ccco2)C(=O)N2CCOCC2)cc1,0,5,7,5.0*,0,1
CCCCCC(=O)N/N=C/c1cc(Br)c(O)c(OC)c1,-6,-2,0,5.5*,1,3
CSc1cccc(NC(=O)CCC(=O)O)c1,-9,-10,2,0,0,.
CC(=NCc1cccnc1)C1=C(O)c2ccccc2C1=O,-4,1,-5,4.9*,-2,3
COC(=O)C1=C(C)N(Cc2ccc(C(F)(F)F)cc2)C(=NCc2ccc(OC)cc2)NC1c1ccccc1 (configuration not stated),.,.,.,-1,.,.
CC1CN(c2ncc(/C=N/NC(=O)c3ccccc3O)s2)CC(C)O1 (configuration not stated),-5,-8,2,6.4*,0,5.7*
O=C(C[C@H]1CC[C@H](NC(=O)Nc2ccccc2F)[C@@H](CO)O1)NCc1ccc(-c2ccccc2)cc1,.,.,.,-1,.,.
Cc1cccc(N(CC(=O)NC2CCCC2)C(=O)CCC(=O)Nc2cc(C)on2)c1,-2,5,-11,0,0,.
O=C(CCN1C(=O)S/C(=C\c2ccccc2)C1=O)N1CCOCC1,3,-9,-16,5.7*,0,3
COc1cc(/C=C/C(=O)OCC(=O)Nc2ccc(S(=O)(=O)N3CCCC3)cc2)ccc1O,-10,1,4,1,0,.
COc1ccc(/C=C2\SC(N)=NC2=O)cc1Br,-6,-8,1,4.7*,0,4
CC1Oc2ccccc2N(CC(=O)NCCCN2CCOCC2)C1=O (configuration not stated),-4,4,6,0,1,.
Cc1cc2nc(-c3ccc(SCC(=O)Nc4ccc(S(=O)(=O)N5CCCC5)cc4)nc3)[nH]c2cc1C,-8,8,3,5.0*,-3,3
Cc1ccccc1-c1cc2c(nn1)-c1ccccc1C2=O,2,8,-7,5.9*,-12,0
COc1cccc(C(=O)N[C@H](C(=O)N2CCC[C@H]2C(=O)NC2CCCC2)C2CCCCC2)c1,.,.,.,0,.,.
C#CCOc1ccccc1C(=O)NNc1ccc([N+](=O)[O-])cc1[N+](=O)[O-],.,.,.,0,.,.
SMILES,MsrA act,proCasp7 act,proCasp3 act,MsrA inhibitor,Bfl-1 A1 inh,MsrA inh confirm
CCCCCCCCN1C(=O)[C@@H](CC(=O)NCCc2ccccc2OC)C[C@@]2(C(=O)OC)C1=C[C@H](C1CCCC1)O[C@@H]2C,.,.,.,0,.,.
C[C@@H]1CN(C(=O)OC(C)(C)C)CCN1c1ccc(N2CCS(=O)(=O)CC2)c(C#N)c1,.,.,.,0,.,.
Cn1cnc([N+](=O)[O-])c1Sc1nc(N)nc2c1ncn2C1OC(CO)C(O)C1O (configuration not stated),-3,.,.,4,.,.
COc1ccc(/C=C/C(=O)Nc2nc(C)c(C(=O)N(C)C)s2)cc1OC,-5,-1,2,5.7*,0,5
CC(C)c1cc(C(=O)N/N=C/C=C/c2ccccc2)n[nH]1,-5,7,-11,2,0,.
OCC1OC(c2ccc(O)cc2O)C(O)C1O (configuration not stated),-1,.,.,2,.,.
COc1ccc(/C=C/C(=O)NC(=S)NNC(=O)c2cccnc2)cc1OC,-8,-5,3,5.6*,1,5.6*
O=C(CCN1C(=O)S/C(=C/c2ccccc2)C1=O)Nc1ccc(C(=O)O)c(O)c1,-6,-2,0,5.7*,-8,2
O=C(N[C@H](Cc1ccccc1)C(=O)N1CCN(Cc2ccccn2)CC1)[C@H]1O[C@@H](n2ccc(=O)[nH]c2=O)[C@H](O)[C@@H]1O,.,.,.,-1,.,.
Fc1cnc(N2CCOCC2)nc1N1CCc2ccccc21,-1,7,2,8.0*,0,3
COc1ccc(C(=O)NCCCOc2cccnc2)cc1OC1CCN(C(C)=O)CC1,-2,1,4,0,0,.
O=C(c1ccco1)N(CCO)Cc1cc2cc3c(cc2[nH]c1=O)OCO3,-1,-2,5,6.1*,0,3
COc1ccc(-c2csc(C)n2)cc1Br,-4,5,-8,7.9*,-4,5.2*
COc1ccc(/C=C/C(=O)Nc2ccncc2)cc1OC,-8,2,2,5.8*,0,4
CCOc1cc(/C=N/NC(=O)c2ccc(NC(=O)C3CC3)cc2)ccc1O,-6,7,-4,5.3*,-1,4
N#CC1=C(N)Oc2ccc3ccc(O)cc3c2C1c1cccnc1 (configuration not stated),-6,-4,2,6.7*,0,6.6*
COc1cc(NC(=O)c2n[nH]c(=O)c3ccccc23)cc(OC)c1,-2,3,3,2,-3,.
CSc1ccc(C=NNc2ccc(S(=O)(=O)Nc3ccccc3C(=O)O)cc2[N+](=O)[O-])cc1,-2,0,-1,0,2,.
C[C@@H]1ON(C)[C@H]2C[C@H]3c4cc(N5CCCCC5)ccc4CCN3C[C@@H]12,.,.,.,-1,.,.
Cc1nc(/N=C\c2ccc(N(C)C)cc2)sc1C,-2,-14,-2,5.8*,-1,3
O=C(NCC1CCN(C(=O)C(=O)c2cccs2)CC1)c1ccc2c(c1)OCO2,.,.,.,0,.,.
COCCN(C(=O)c1ccc(-c2ccc([N+](=O)[O-])cc2)o1)c1c(N)n(CC(C)C)c(=O)[nH]c1=O,-4,.,.,4.7*,.,4.6*
O=C(c1ccccc1)N(CCO)Cc1cc2cc3c(cc2[nH]c1=O)OCCO3,-4,3,-3,1,0,.
O=C(NNC(=O)C1CC1)c1cc2cc3ccccc3nc2s1,-4,2,-12,4.9*,-1,2
